We go through 18 compounds from ChEMBL document CHEMBL3098054, “The synthesis of novel taxoids for oral administration” (Bioorg Med Chem, 2014).

The nature of data set [1]: Apparent permeability from apical to basolateral side in human Caco2 cells at 10 uM after 90 mins by LC-MS/MS analysis. It is filed as ADME, cell-based, Caco-2. The settings on record: Caco-2. (In general: Caco-2 monolayers are a common model of the intestinal barrier.)
Data set [2] concerns MCF7. Kind of data set: Cytotoxicity against human MCF7 cells after 72 hrs by MTT assay. The format is functional, cell-based. Conditions: MCF7, 72 h. The method in brief: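 MCF-7 cells exposed to compound for 72 h and read by MTT. At least six replicate wells per assay, run on three separate occasions. IC₅₀ given as mean with standard deviation.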
In data set [3] the test system is HeLa. Kind of data set: Cytotoxicity against human HeLa cells at 1 uM after 72 hrs by MTT assay. The format is functional. Conditions: read-out: GI. The method in brief: (§1)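 Cells plated at 2000–5000/well, attached overnight at 37 °C. DMSO stocks (100 mM) serially diluted in medium to a final 1 µM, tested in duplicate wells. Exposure 72 h at 37 °C, 5% CO₂. MTT (5 mg/mL, 10 µL) added for 4 h. Lysis in 10% SDS / 5% isopropanol / 0.012 N HCl, then OD read at 580–680 nm.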
In general terms: Tetrazolium assays rely on reduction of a dye to a coloured formazan, in cell work by metabolically active cells.

The subject of data set [4] is HL-60. Put plainly: Cytotoxicity against human HL60 cells at 1 uM after 72 hrs by MTT assay. The settings on record: HL-60, 72 h, read-out: GI. It is filed as functional. The method in brief: as §1
For data set [5], the system named is DU-145. Put plainly: Cytotoxicity against human DU145 cells at 1 uM after 72 hrs by MTT assay. The settings on record: DU-145, 72 h, read-out: GI. The format is functional. The method in brief: as §1
The test system of data set [6] is HT-29. Put plainly: Cytotoxicity against human HT-29 cells at 1 uM after 72 hrs by MTT assay. The format is functional. Conditions: HT-29, 72 h, read-out: GI. In outline: as §1
Data set [7] deals with A-375. Kind of data set: Cytotoxicity against human A375 cells at 1 uM after 72 hrs by MTT assay. It is filed as functional. Conditions: A-375, 72 h, read-out: GI. In outline:
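Cells plated at 2000–5000/well, attached overnight at 37 °C. DMSO stocks (100 mM) serially diluted in medium to a final 1 µM, tested in duplicate wells. MTT (5 mg/mL, 10 µL) added for 4 h. Lysis in 10% SDS / 5% isopropanol / 0.012 N HCl, then OD read at 580–680 nm.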

In data set [8] the test system is MCF7. Kind of data set: Cytotoxicity against human MCF7 cells at 1 uM after 72 hrs by MTT assay. It is filed as functional. Conditions: MCF7, 72 h, read-out: GI. In outline:
as §1

Data set [9] deals with NCI-H460. Put plainly: Cytotoxicity against human NCI-H460 cells at 1 uM after 72 hrs by MTT assay. It is filed as functional. The settings on record: NCI-H460, 72 h, read-out: GI. In outline:
as §1

The test system of data set [10] is A2780. Kind of data set: Cytotoxicity against human A2780 cells at 1 uM after 72 hrs by MTT assay. The format is functional. The settings on record: A2780, 72 h, read-out: GI. The method in brief: as §1

One may read the Papp A→B as how fast a substance crosses the layer from the apical side. In general, IC50 refers to the midpoint of a concentration-inhibition curve. Higher therefore signals a need for much substance. For `COC(=O)O[C@H]1C[C@H]2OC[C@@]2(OC(C)=O)[C@H]2[C@H](OC(=O)c3ccccc3)[C@]34OC(=O)O[C@H]3[C@H](OC(=O)[C@H](O)[C@@H](NC(=O)OC(C)(C)C)c3ccccc3)C(C)=C([C@@H](OC)C(=O)[C@]12C)C4(C)C`, the Papp A→B at 1.5 h, 10 µM in data set [1] was 3.93 ×10⁻⁶ cm/s. In [2], this compound showed an IC50 of 3.84 nM.

Turning to `CO[C@H]1C(=O)[C@]2(C)[C@@H](OC(=O)N(C)C)C[C@H]3OC[C@@]3(OC(C)=O)[C@H]2[C@H](OC(=O)c2ccccc2)[C@]23OC(=O)O[C@H]2[C@H](OC(=O)[C@H](O)[C@@H](NC(=O)OC(C)(C)C)c2ccccn2)C(C)=C1C3(C)C`, the Papp A→B at 1.5 h, 10 µM in data set [1] is 2.46 ×10⁻⁶ cm/s. Moreover, the IC50 in data set [2] stood at 18.2 nM.

For the compound `CO[C@H]1C(=O)[C@]2(C)CC[C@H]3OC[C@@]3(OC(C)=O)[C@H]2[C@H](OC(=O)c2ccccc2)[C@]2(O)C[C@H](OC(=O)[C@H](O)[C@@H](NC(=O)OC(C)(C)C)c3ccccc3)C(C)=C1C2(C)C`, in [1], the Papp A→B at 1.5 h, 10 µM is 3.64 ×10⁻⁶ cm/s. The compound further returned a concentration for half-maximal inhibition (IC50) in data set [2] of 3.33 nM. Moreover, the inhibition of growth at 1 µM in [3] was found to be 101%.

For the compound `CO[C@H]1C(=O)[C@]2(C)[C@@H](OC)C[C@H]3OC[C@@]3(OC(C)=O)[C@H]2[C@H](OC(=O)c2ccccc2)[C@]2(O)C[C@H](OC(=O)[C@H](O)[C@@H](NC(=O)OC(C)(C)C)c3ccccc3)C(C)=C1C2(C)C` [CABAZITAXEL], in [1], the Papp A→B at 1.5 h, 10 µM was determined as 3.73 ×10⁻⁶ cm/s. Further, the inhibition of growth at 1 µM was 97.8% in data set [4]; 83.1% in data set [5]; 87.2% in [6]; 97% in data set [7]; 88.5% in data set [8]; 79.8% in data set [9]. Besides, the inhibition of growth at 1 µM in data set [3] is 98.2%; in data set [10] it was 93.8%.

With `COC(=O)O[C@H]1C(=O)[C@]2(C)[C@@H](OC)C[C@H]3OC[C@@]3(OC(C)=O)[C@H]2[C@H](OC(=O)c2ccccc2)[C@]23OC(=O)O[C@H]2[C@H](OC(=O)[C@H](O)[C@@H](NC(=O)OC(C)(C)C)c2ccccc2)C(C)=C1C3(C)C`, the Papp A→B at 1.5 h, 10 µM in [1] was below 1.43 ×10⁻⁶ cm/s. The same compound displayed an IC50 in data set [2] of 3.24 nM.

On to `CO[C@H]1C(=O)[C@]2(C)[C@@H](OC)C[C@H]3OC[C@@]3(OC(C)=O)[C@H]2[C@H](OC(=O)c2ccccc2)[C@]2(O)C[C@H](OC(=O)[C@H](O)[C@@H](NC(=O)c3ccccc3)c3ccccc3)C(C)=C1C2(C)C`, for which the inhibition of growth at 1 µM in data set [4] stood at 97.2%; in data set [5], 86.4%; in data set [6], 87.5%; in [7], 89.7%; in data set [8] it was 92.1%; in data set [9] it was 85%. For the same compound, the inhibition of growth at 1 µM was found to be 102% in data set [3] and 95.2% in data set [10].

With `CO[C@H]1C(=O)[C@]2(C)[C@@H](OC(=O)N(C)C)C[C@H]3OC[C@@]3(OC(C)=O)[C@H]2[C@H](OC(=O)c2ccccc2)[C@]2(O)C[C@H](OC(=O)[C@H](O)[C@@H](NC(=O)c3ccccc3)c3ccccc3)C(C)=C1C2(C)C`, the Papp A→B at 1.5 h, 10 µM in data set [1] is 3.27 ×10⁻⁶ cm/s. The compound further registered a half-maximal inhibitory concentration (IC50) in [2] of 64.7 nM. Besides, the inhibition of growth at 1 µM in data set [4] turned out to be 97.8%; in data set [5], 85.8%; in data set [6] it was 89.4%; in [7], 88.4%; in [8], 90.8%; in data set [9], 87.7%. The inhibition of growth at 1 µM in [3] is 103%; in data set [10] it was 95.6%.

With `CO[C@H]1C[C@H]2OC[C@@]2(OC(C)=O)[C@H]2[C@H](OC(=O)c3ccccc3)[C@]34OC(=O)O[C@H]3[C@H](OC(=O)[C@H](O)[C@@H](NC(=O)OC(C)(C)C)c3ccccn3)C(C)=C([C@@H](OC(=O)N(C)C)C(=O)[C@]12C)C4(C)C`, the Papp A→B at 1.5 h, 10 µM in data set [1] is 4.68 ×10⁻⁶ cm/s. Further, the IC50 in data set [2] was 14.3 nM.

`CO[C@H]1C(=O)[C@]2(C)[C@@H](OC)C[C@H]3OC[C@@]3(OC(C)=O)[C@H]2[C@H](OC(=O)c2ccccc2)[C@]23OC(=O)O[C@H]2[C@H](OC(=O)[C@H](O)[C@@H](NC(=O)OC(C)(C)C)c2ccccn2)C(C)=C1C3(C)C`: in data set [1], the Papp A→B at 1.5 h, 10 µM is 3.66 ×10⁻⁶ cm/s. Moreover, inhibition in [2] was half-maximal at 3.4 nM (IC50).

For `COC(=O)O[C@H]1C[C@H]2OC[C@@]2(OC(C)=O)[C@H]2[C@H](OC(=O)c3ccccc3)[C@]3(O)C[C@H](OC(=O)[C@H](O)[C@@H](NC(=O)c4ccccc4)c4ccccc4)C(C)=C([C@@H](OC)C(=O)[C@]12C)C3(C)C`, in data set [1], the Papp A→B at 1.5 h, 10 µM came out at 3.32 ×10⁻⁶ cm/s. In addition, the inhibition of growth at 1 µM in data set [4] was 97.8%; in data set [5] it was 88.3%; in data set [6], 89.7%; in [7], 94%; in data set [8], 107%; in data set [9], 90.3%. Further, the inhibition of growth at 1 µM in data set [3] was 102%; in data set [10], 96.9%.

As to `CO[C@H]1C(=O)[C@]2(C)[C@@H](OC(=O)N(C)C)C[C@H]3OC[C@@]3(OC(C)=O)[C@H]2[C@H](OC(=O)c2ccccc2)[C@]2(O)C[C@H](OC(=O)[C@H](O)[C@@H](NC(=O)OC(C)(C)C)c3ccccn3)C(C)=C1C2(C)C`, the Papp A→B at 1.5 h, 10 µM in data set [1] is 4.41 ×10⁻⁶ cm/s. This compound gave an IC50 in data set [2] of 46.6 nM. For the same compound, the inhibition of growth at 1 µM in data set [3] was found to be 103%.

Regarding `COC(=O)O[C@H]1C[C@H]2OC[C@@]2(OC(C)=O)[C@H]2[C@H](OC(=O)c3ccccc3)[C@]3(O)C[C@H](OC(=O)[C@H](O)[C@@H](NC(=O)OC(C)(C)C)c4ccccn4)C(C)=C([C@@H](OC)C(=O)[C@]12C)C3(C)C`, the Papp A→B at 1.5 h, 10 µM in data set [1] came to 4.53 ×10⁻⁶ cm/s. Moreover, the inhibition of growth at 1 µM in data set [3] was found to be 102%.

Consider `CC[C@H]1OC(=O)[C@H](C)[C@@H](O[C@H]2C[C@@](C)(OC)[C@@H](O)[C@H](C)O2)[C@H](C)[C@@H](O[C@@H]2O[C@H](C)C[C@H](N(C)C)[C@H]2O)[C@](C)(O)C[C@@H](C)C(=O)[C@H](C)[C@@H](O)[C@]1(C)O` [ERYTHROMYCIN], for which the Papp A→B at 1.5 h, 10 µM in data set [1] is 0.58 ×10⁻⁶ cm/s.

Turning to `COC(=O)O[C@H]1C(=O)[C@]2(C)[C@@H](OC)C[C@H]3OC[C@@]3(OC(C)=O)[C@H]2[C@H](OC(=O)c2ccccc2)[C@]2(O)C[C@H](OC(=O)[C@H](O)[C@@H](NC(=O)c3ccccc3)c3ccccc3)C(C)=C1C2(C)C`, the Papp A→B at 1.5 h, 10 µM in [1] came to 4.38 ×10⁻⁶ cm/s. Moreover, the inhibition of growth at 1 µM was determined as 96.8% in [4]; 86.2% in data set [5]; 88.8% in [6]; 94.2% in [7]; 95.5% in data set [8]; 86.4% in [9]. In addition, the inhibition of growth at 1 µM was determined as 101% in data set [3] and 95.8% in data set [10].

With `CO[C@H]1C(=O)[C@]2(C)[C@@H](OC)C[C@H]3OC[C@@]3(OC(C)=O)[C@H]2[C@H](OC(=O)c2ccccc2)[C@]23OC(=O)O[C@H]2[C@H](OC(=O)[C@H](O)[C@H](CC(C)C)NC(=O)OC(C)(C)C)C(C)=C1C3(C)C`, in data set [1], the Papp A→B at 1.5 h, 10 µM worked out at 2.57 ×10⁻⁶ cm/s. For the same compound, in [2], the IC50 is 4.04 nM.

`CO[C@H]1C[C@H]2OC[C@@]2(OC(C)=O)[C@H]2[C@H](OC(=O)c3ccccc3)[C@]34OC(=O)O[C@H]3[C@H](OC(=O)[C@H](O)[C@H](CC(C)C)NC(=O)OC(C)(C)C)C(C)=C([C@@H](OC(=O)N(C)C)C(=O)[C@]12C)C4(C)C`: the Papp A→B at 1.5 h, 10 µM in [1] came to 1.07 ×10⁻⁶ cm/s. Further, the IC50 in [2] stood at 6.44 nM.

As for `CO[C@H]1C[C@H]2OC[C@@]2(OC(C)=O)[C@H]2[C@H](OC(=O)c3ccccc3)[C@]3(O)C[C@H](OC(=O)[C@H](O)[C@@H](NC(=O)OC(C)(C)C)c4ccccn4)C(C)=C([C@@H](OC(=O)N(C)C)C(=O)[C@]12C)C3(C)C`, in [1], the Papp A→B at 1.5 h, 10 µM was 3.02 ×10⁻⁶ cm/s. In addition, the inhibition of growth at 1 µM in data set [3] was 100%.

For `CO[C@H]1C[C@H]2OC[C@@]2(OC(C)=O)[C@H]2[C@H](OC(=O)c3ccccc3)[C@]3(O)C[C@H](OC(=O)[C@H](O)[C@@H](NC(=O)c4ccccc4)c4ccccc4)C(C)=C([C@@H](OC(=O)N(C)C)C(=O)[C@]12C)C3(C)C`, in data set [1], the Papp A→B at 1.5 h, 10 µM turned out to be 2.94 ×10⁻⁶ cm/s. In addition, the inhibition of growth at 1 µM in data set [4] is 97.5%; in data set [5], 87.1%; in [6], 87.9%; in data set [7] it was 87.7%; in [8], 85.7%; in data set [9], 86.5%. The inhibition of growth at 1 µM in data set [3] turned out to be 102%; in data set [10] it was 96.3%.
